From PubChem BioAssay
mABHD4 FP: ABHD4 (mouse) inhibition, primary FP screen; Q8VD66; purified mABHD4, FP-Rh probe fluorescence polarization; inhibition, % at 8.92 µM; 370,000 compounds, 0.54% hits;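 active means inhibition exceeding the mean over every tested compound plus 3 SD, cut at about 30% in these data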;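 further: 0% = plate median of compound wells and 100% = S159A mutant with DMSO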
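Assay system: mABHD4 protein; medium: HEPES pH 7.0, NaCl, Pluronic buffer; dosing: 8.92 µM, single dose; schedule: 45 min + 60 min at 25 °C; signal: FP readout, ex 525 nm / em 598 nm; read-out: normalized percent inhibition of probe labeling; repeats: single replicate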
DDE Tn7 FP inh: DD(E)-Tn7 binding inhibition, primary FP screen. P02675. FP displacement of FITC-Tn7 peptide from fibrin DD(E); 0% = median of compound wells per plate. inhibition, % at 8.3 µM. 370,000 compounds, 0.13% hits;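 active means inhibition above the mean of compounds falling within the control limits plus 3 SD of them, cut at about 14% in these data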;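 further: 0% = plate median of compound wells and 100% = 10 µM Aha-Tn7 peptide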
Target sequence (P02675 whole entry, looked up): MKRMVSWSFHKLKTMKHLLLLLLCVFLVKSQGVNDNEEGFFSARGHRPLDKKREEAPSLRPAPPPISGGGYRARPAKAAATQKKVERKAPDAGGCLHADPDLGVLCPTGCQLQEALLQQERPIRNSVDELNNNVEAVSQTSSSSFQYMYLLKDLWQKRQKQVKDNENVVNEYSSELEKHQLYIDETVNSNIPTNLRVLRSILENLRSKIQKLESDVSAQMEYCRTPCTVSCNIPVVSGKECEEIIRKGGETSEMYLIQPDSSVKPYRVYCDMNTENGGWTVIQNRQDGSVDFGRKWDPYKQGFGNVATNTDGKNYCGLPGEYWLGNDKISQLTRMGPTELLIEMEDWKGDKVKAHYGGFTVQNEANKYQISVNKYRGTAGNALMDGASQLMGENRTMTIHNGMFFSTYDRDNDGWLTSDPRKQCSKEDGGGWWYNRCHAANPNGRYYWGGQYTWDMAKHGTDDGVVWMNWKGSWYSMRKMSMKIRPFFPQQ
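System: human fibrin DD(E); quantity: Fibrin-DD(E) at 2 µM final; also added: fluorescent Tn7 probe at 0.1 µM; compound dosing: single nominal test concentration of 8.3 µM per compound; schedule: 10 min preincubation, 3 h with tracer, room temperature; detection: fluorescence polarization of the labelled Tn7 tracer; repeats: one replicate per compound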
TCR CD3 inh: human TCR-CD3 binding inhibition | TAMRA-labeled TCR probe fluorescence, biochemical | inhibition, % at 9.4 µM | 360,000 compounds, 0.37% hits;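 further: recombinant mutant TCR 2C K166C tagged with TAMRA read by polarization; 0% = receptor in buffer alone and 100% = receptor with positive control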
Tn6 DDE FP: disrupts Tn6 cyclic peptide binding to fibrin D-Dimer-E complex. Fibrin DD(E) TRITC-Tn6 fluorescence polarization displacement. inhibition, % at 8.3 µM. 370,000 compounds, 0.21% hits. AID 720509;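 active means inhibition above a per-campaign cutoff: mean of compounds within control limits plus 3 SD, cut at about 15% in these data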;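 further: 0% = median of all compound wells on the plate and 100% = blocking peptide control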
HTRA1 inhibitor: HTRA1 (human) protease inhibition; recombinant HTRA1, FP-rhodamine activity-based probe, fluorescence polarization; inhibition, % at 5.96 µM; 340,000 compounds, 0.5% hits; in the data active means inhibition above about 36%;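 further: 0% = enzyme with DMSO and 100% = wells lacking enzyme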
BSA probe FL: interferes with TAMRA-BSA probe, flagging TCR-CD3 hits; shares compounds with TCR CD3 inh; TAMRA-labeled BSA probe fluorescence counterscreen; inhibition, % at 9.4 µM; 1,200 compounds, 10% hits; in the data active means inhibition above about 23%;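 further: 0% = buffer low control and 100% = reference high control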
TCR-CD3 inh conf: confirmation of human TCR-CD3 interaction inhibitors | shares compounds with TCR CD3 inh | TAMRA-labeled TCR probe fluorescence binding assay | inhibition, % at 9.4 µM | 1,200 compounds, 48% hits | AID 652036
Active calls of the source: *; nt = no result shown. Most compounds without a hit are left out; they make up all but 1.3% or so of the library. Unless noted, no stated cut-off is given here; in the data, active means inhibition above about 19%; inactive means the rest.

SMILES | mABHD4 FP | DDE Tn7 FP inh | TCR CD3 inh | Tn6 DDE FP | HTRA1 inhibitor | BSA probe FL | TCR-CD3 inh conf
CC(=O)C1=C(C)N(Cc2ccc(F)cc2)C(=S)NC1c1ccc(Cl)cc1 (stereo unspecified) | -5 | 5 | 7 | 0 | nt | nt | nt
COCCN(C(=O)CC1C(=O)NCCN1Cc1ccc(-c2ccccc2)cc1)C(C)C (stereo unspecified) | 15 | -1 | 24* | 6 | -5 | 10 | 6
CCCCn1c(N)c(N(CCOC)C(=O)c2cc(-c3ccco3)nc3ccccc23)c(=O)[nH]c1=O | 18 | -4 | 22* | -2 | 5 | 0 | 10
C[C@@H]1CN([C@H](C)CO)C(=O)c2cc(NC(=O)Nc3ccc(C(F)(F)F)cc3)ccc2O[C@H]1CN(C)S(=O)(=O)c1ccc(Cl)cc1 | -99 | 0 | 54* | 44* | -89 | 25* | 52*
COc1cccc(/C=N/Nc2ncnc(Cl)c2N)c1O | 9 | -6 | -7 | 0 | 1 | nt | nt
O=C(Cn1nnc(-c2ccccc2)n1)N/N=C/c1cccc([N+](=O)[O-])c1O | 6 | -2 | 38* | 5 | nt | -3 | 50*
CC(C)C1O/C(=N/C(=O)Nc2ccc(Cl)c(Cl)c2)NC1=O (stereo unspecified) | -59 | -1 | 35* | -13 | -20 | 1 | 4
Cc1ccc(C(=O)n2c3ccccc3c3ccccc32)cc1 | -1 | -4 | 3 | -2 | -2 | nt | nt
CCOC(=O)c1c(C)nc2sc(C(=O)Nc3ccc(C(C)=O)cc3)c(N)c2c1-c1ccc(OC)cc1 | -16 | 0 | 24* | -10 | -18 | 6 | 12
CCc1ccc(N2CC(C(=O)OCc3nc4ccsc4c(=O)[nH]3)CC2=O)cc1 (stereo unspecified) | 3 | -5 | 27* | 0 | 12 | -11 | 12
O=C(C(Cl)Cl)N1CCN(Cc2ccccc2)CC1 | 4 | 4 | 8 | 8 | 8 | nt | nt
O=C(O)c1c[nH]c2c([N+](=O)[O-])cccc2c1=O | 9 | 4 | 24* | -5 | 4 | -5 | 23*
O=C(OCc1ccccc1)c1ccc(Br)o1 | -3 | 5 | 48* | 3 | -1 | 0 | -1
CC1=C(C(=O)N2CCOCC2)C(c2c(F)cccc2F)NC(=O)N1 (stereo unspecified) | 4 | 0 | 6 | 1 | 2 | nt | nt
CCN1CCN(Cc2ccc(NC(=O)c3cccc(-c4ccc5nc(NC(=O)C6CC6)sc5n4)c3)cc2C(F)(F)F)CC1 | -29 | -6 | 8 | -12 | nt | nt | nt
COc1cccc(-n2c(SCC(N)=O)nc3ccccc3c2=O)c1 | -10 | -1 | -2 | -1 | -5 | nt | nt
NS(=O)(=O)c1ccc(CNC(=S)NCc2ccc(Cl)cc2)cc1 | -1 | 1 | -4 | -1 | -13 | nt | nt
O=C(NC(=S)Nc1ccc(Br)cn1)c1cccs1 | 6 | 3 | 27* | 6 | 3 | 3 | 1
C=CCn1c(C)cc(-c2csc(NC(=O)CCc3nc4ccccc4c(=O)[nH]3)n2)c1C | -2 | 5 | 25* | -9 | -3 | -4 | -1
CCC(C)Sc1cccc(-c2nc3cnccn3c2NC2CCCCC2)c1 (stereo unspecified) | 13 | 7 | 3 | -4 | -44 | nt | nt
Cc1cc(C(=O)N/N=C/c2ccc(O)c([N+](=O)[O-])c2)n[nH]1 | 6 | -5 | 2 | 0 | -4 | nt | nt
O=C1c2ccccc2C(=O)c2c1ccc(C(=O)N1CCCCC1)c2NCCO | 7 | -1 | -1 | 10 | 3 | nt | nt
COc1ccc(C(=O)OCC(=O)c2ccc3c(c2)NC(=O)CO3)cc1OC | 0 | -4 | 0 | 0 | 1 | nt | nt
O=C(CNC(=O)/C=C/c1ccco1)N=Nc1c(O)[nH]c2ccccc12 | 14 | 7 | 29* | 4 | 4 | -3 | 43*
CCC1=NN(C(=O)c2cccc([N+](=O)[O-])c2)C(O)(c2ccc(C)cc2)C1 (stereo unspecified) | -3 | 1 | 30* | -2 | 24 | -8 | 28*
SMILES | mABHD4 FP | DDE Tn7 FP inh | TCR CD3 inh | Tn6 DDE FP | HTRA1 inhibitor | BSA probe FL | TCR-CD3 inh conf
O=[N+]([O-])c1cc2cccnc2c2ncccc12 | 1 | 7 | -10 | 1 | nt | nt | nt
Cc1nc(Cl)c2c(n1)NC1=C(O2)C(=O)CCC1 | 6 | 13 | 37* | -5 | 17 | 29* | 30*
Cc1cc(C(=O)N/N=C/c2cc(Br)cc([N+](=O)[O-])c2O)c2ccccc2n1 | 44* | -2 | 41* | 3 | 11 | -10 | 43*
N#Cc1c(N)sc(=S)c2c1CCCCC2 | 35* | 6 | 26* | 4 | 26 | 21 | 26*
C/C(=N\NC(=O)c1ccc(NS(=O)(=O)c2cccs2)cc1)c1ccc(O)cc1O | 4 | 2 | 19* | -1 | 17 | -12 | 20*
O=C(NCc1ccccc1)c1ccc2nccnc2c1 | -5 | -2 | -5 | 5 | 4 | nt | nt
Cc1ccccc1C(=O)NNC(=S)NC(=O)c1ccc(Cl)cc1Cl | 4 | -6 | 2 | 5 | 10 | nt | nt
Cc1c(C(=O)NNC(=O)c2ccccc2O)oc2ccccc12 | 24 | 2 | 23* | 1 | 28 | -9 | 25*
O=C(NNC(=O)c1ccccc1-n1cccc1)c1cccc(Cl)c1 | -5 | 0 | -6 | -2 | 2 | nt | nt
CCOC(=O)C(=CNc1cccc(C)c1C)C(=O)OCC | -5 | 4 | 4 | -2 | -9 | nt | nt
COc1ccccc1CC1CC(=O)N(c2cccc(Cl)c2C)C1=O (stereo unspecified) | 0 | -4 | 19* | 1 | 5 | 1 | 1
COc1cc([N+](=O)[O-])cc(/C=N/NC(=O)c2ccc(NC(=O)c3ccc(C)cc3)cc2)c1O | -6 | -2 | 27* | 2 | 8 | -5 | 45*
Cc1ccc(NC2=C/C(=N/S(=O)(=O)c3cccs3)c3ccccc3C2=O)cc1C | 7 | -1 | 10 | 0 | 3 | nt | nt
Clc1ccc(C2Nc3cccc4cccc(c34)N2)cc1 | 7 | -3 | 1 | -2 | 3 | nt | nt
Nc1ccc(C2=Nc3cccc4cccc(c34)N2)cc1 | -3 | 6 | 5 | -18 | 19 | nt | nt
Cc1nonc1C(=O)N/N=C/c1ccc(O)c(O)c1 | 13 | -5 | 7 | 4 | 23 | nt | nt
C=CCn1c(C(C)NC(=O)c2ccc(C)cc2)n[nH]c1=S (stereo unspecified) | -5 | -7 | 7 | 0 | 7 | nt | nt
CC(=O)Nc1ccc(NC(=O)CC(c2ccccc2)c2ccccc2)cc1 | 3 | 6 | 114* | 3 | -4 | 23* | 7
O=C1NNC(=O)C1c1ccccc1 | 3 | -6 | 35* | -2 | 6 | 1 | 9
Cc1cccc(Oc2ncnc(N)c2[N+](=O)[O-])c1C | 4 | 4 | 1 | 2 | 2 | nt | nt
COc1ccc(N2CCN(C(=O)C3CCN(S(=O)(=O)c4ccccc4)CC3)CC2)cc1 | 8 | -5 | 3 | 4 | 7 | nt | nt
